Published values pooled from the literature.
Target: Serine/threonine-protein kinase PAK 2 (PAK2, Homo sapiens, UniProt Q13177)

SMILES	effect on	technique	concentration	remaining binding
N#Cc1ccccc1CSc1nnc2c(n1)[nH]c1ccccc12	binding	competition with immobilised ligand	10 µM	88%
COc1cnc(Nc2cccc(S(N)(=O)=O)c2)nc1N1CCN(c2ccccc2)C(=O)C1	binding	competition with immobilised ligand	1 µM	83%
C[C@H]1CCN(c2nccc(-c3cnn4ncccc34)n2)C1	binding	–	1 µM	59%
CCCCN(CCCC)C(=O)CN1C[C@@H](c2cc(OC)c3c(c2)OCO3)[C@H](C(=O)O)[C@H]1CC(C)(C)CCC	cell-free assay	competition with immobilised ligand	1 µM	83.5%
O=C(Nc1c[nH]nc1C(=O)NC1CCNCC1)c1cc(F)cc(F)c1	binding	competition with immobilised ligand	1 µM	100%
Cc1cnn2ncc(-c3ccnc(N(C)C)n3)c2c1	binding	–	1 µM	96%
COc1cc(-c2cn(C3CCc4c(F)cccc4N(CC(F)(F)F)C3=O)nn2)ccc1-n1cnc(C)c1 (stereo not drawn)	cell-free assay	competition with immobilised ligand	1 µM	91%
Cc1cnc(Nc2ccc(C(=O)N3CCC(N4CCCC4)CC3)cc2)nc1-c1cc2ccccc2s1	binding	competition with immobilised ligand	1 µM	76%
c1cnn2ncc(-c3ccnc(N4CCC45COC5)n3)c2c1	binding	–	1 µM	70%
CNC(=O)[C@@H]1CC[C@@H](n2c(-c3ccc4cnccc4c3)nc3ccc(C(=O)NCc4cccc(C(N)=O)c4)cc32)C1	binding	competition with immobilised ligand	1 µM	96%
CN(CCCC(F)(F)F)c1nccc(-c2cnn3ncccc23)n1	binding	–	1 µM	100%
C[C@@H]1CN(c2ccc3ncc(-c4ccc5[nH]nc(C6CC6)c5c4)n3n2)C[C@H](C)O1	binding	competition with immobilised ligand	0.5 µM	55%
O=C(N[C@H]1CCCCC/C=C\C2C[C@@]2(C(=O)O)NC(=O)[C@@H]2C[C@@H](Oc3ccncc3)CN2C1=O)OC1CCCC1 (stereo partly drawn)	binding	competition with immobilised ligand	1 µM	79%
O=C(NCCCN1CCOCC1)c1ccc(Nc2ncc(Cl)c(-c3ccc(Cl)s3)n2)cc1	binding	competition with immobilised ligand	1 µM	90%
CNCc1ccccc1-c1csc([C@@H](C)Nc2nc(C)nc3cc(OC)c(OC)cc23)c1	cell-free assay	competition with immobilised ligand	1 µM	88%
CCN1CCN(Cc2ccc(C(=O)Nc3ccc(C)c(Oc4ccc5c(c4)CC(=O)N5)c3)cc2C(F)(F)F)CC1	binding	competition with immobilised ligand	1 µM	100%
N[C@H]1CCN(c2nccc(-c3cnn4ncccc34)n2)C1	binding	–	1 µM	87%
O=C(c1ccc(Nc2nccc(-c3cc4ccccc4s3)n2)cc1)N1CCC(N2CCCC2)CC1	binding	competition with immobilised ligand	1 µM	69%
CCS(=O)(=O)c1cc2cc(C[C@](O)(CC(C)(C)c3ccc(F)cc3C(N)=O)C(F)(F)F)[nH]c2cn1	cell-free assay	competition with immobilised ligand	1 µM	86%
CC(C)(C)c1ccc(-c2nc(CBr)nn2-c2cccc(O)c2)cc1	cell-free assay	competition with immobilised ligand	10 µM	100%
C[C@@]1(Cc2ccc(C#N)cc2)C(=O)N(c2cc(Cl)cc(Cl)c2)c2ncc(C(=O)NC3(c4nc(C5CCC5)no4)CC3)n21	cell-free assay	competition with immobilised ligand	1 µM	64%
CN(C)c1nccc(-c2cnn3ncccc23)n1	binding	–	1 µM	64%
O=C(N1CCS(=O)(=O)CC1)N1C[C@H](c2ccc(OC(F)(F)F)cc2)C[C@H](c2nc(C3CC3)no2)C1	cell-free assay	competition with immobilised ligand	1 µM	90%
COc1ncc2cc3ccccc3nc2c1C#N	cell-free assay	competition with immobilised ligand	5 µM	85%
